Test results reported in article PMC2825290 (ACS chemical biology, 2010).
Entries after “also recorded” stand apart in the source; their conditions may differ.

What was measured:
[1] = tested on: dorsoventral (DV) axis of zebrafish embryos (BMPR-I inhibition); assay: Zebrafish embryo dorsalization; format: in vivo; details: for Dorsalization (EC100, μM): zebrafish embryos treated from 3-hpf, concentration when 100% of treated embryos are severely dorsalized, at least 20 embryos per condition
[2] = tested on: intersomitic vessel (ISV) formation in Tg(Fli:EGFP)y1 embryos (VEGFR-2 inhibition); assay: Zebrafish intersomitic vessel; format: in vivo; details: for Effect on ISV formation (words, no concentration given): ISV visualized at 48-hpf
[3] = tested on: VEGF-stimulated Flk1 phosphorylation; assay: Western blot, VEGF-stimulated Flk1 phosphorylation in BAEC; format: cell-based, bovine
zebrafish embryos = assay: Zebrafish embryo nonspecific toxicity; details: for Early lethality at 20 μM: administered at 3-hpf
[4] = target: T1, human TGFβ type-I receptor activin receptor-like kinase 5 (Alk5/TGFβR1) (Homo sapiens, UniProt P36897); assay: In vitro kinase assay ALK5; format: biochemical; details: purified human enzyme, 10 μM ATP
T1 sequence (P36897 34-503): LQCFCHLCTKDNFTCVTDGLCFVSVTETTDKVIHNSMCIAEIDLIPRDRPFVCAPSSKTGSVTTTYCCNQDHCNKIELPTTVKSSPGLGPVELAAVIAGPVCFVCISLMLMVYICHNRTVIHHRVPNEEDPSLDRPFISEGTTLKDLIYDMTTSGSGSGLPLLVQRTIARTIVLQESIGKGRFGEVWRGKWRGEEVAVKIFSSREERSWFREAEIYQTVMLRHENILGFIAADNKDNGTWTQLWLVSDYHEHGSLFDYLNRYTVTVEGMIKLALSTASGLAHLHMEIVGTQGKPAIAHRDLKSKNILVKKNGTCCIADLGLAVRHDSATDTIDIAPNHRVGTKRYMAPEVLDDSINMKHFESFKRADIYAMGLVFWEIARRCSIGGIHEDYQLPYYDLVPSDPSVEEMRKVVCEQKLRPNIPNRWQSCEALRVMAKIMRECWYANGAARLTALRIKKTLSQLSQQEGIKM

[5] = target: human AMP-activated protein kinase (AMPK/A1/B1/G1) (Homo sapiens, UniProt Q13131); assay: In vitro kinase assay AMPK; format: biochemical; details: purified human enzyme, 10 μM ATP
human AMP-activated protein kinase (AMPK/A1/B1/G1), sequence (Q13131 whole entry): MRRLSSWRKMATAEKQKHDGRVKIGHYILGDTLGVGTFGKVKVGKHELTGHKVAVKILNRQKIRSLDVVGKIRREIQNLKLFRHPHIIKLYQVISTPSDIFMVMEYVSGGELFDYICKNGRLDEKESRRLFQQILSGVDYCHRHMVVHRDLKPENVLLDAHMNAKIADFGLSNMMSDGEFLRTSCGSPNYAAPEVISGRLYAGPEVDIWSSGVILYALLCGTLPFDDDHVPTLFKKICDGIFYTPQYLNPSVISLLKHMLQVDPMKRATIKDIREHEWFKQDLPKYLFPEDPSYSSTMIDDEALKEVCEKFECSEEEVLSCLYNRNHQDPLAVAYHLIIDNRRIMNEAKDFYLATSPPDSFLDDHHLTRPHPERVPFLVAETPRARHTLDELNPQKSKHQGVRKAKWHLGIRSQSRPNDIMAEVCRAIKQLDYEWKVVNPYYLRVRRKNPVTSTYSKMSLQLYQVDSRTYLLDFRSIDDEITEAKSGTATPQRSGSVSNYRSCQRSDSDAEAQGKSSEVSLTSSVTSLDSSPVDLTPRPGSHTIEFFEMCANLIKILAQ
human AMP-activated protein kinase (AMPK/A1/B1/G1), sequence (Q9Y478 whole entry partner): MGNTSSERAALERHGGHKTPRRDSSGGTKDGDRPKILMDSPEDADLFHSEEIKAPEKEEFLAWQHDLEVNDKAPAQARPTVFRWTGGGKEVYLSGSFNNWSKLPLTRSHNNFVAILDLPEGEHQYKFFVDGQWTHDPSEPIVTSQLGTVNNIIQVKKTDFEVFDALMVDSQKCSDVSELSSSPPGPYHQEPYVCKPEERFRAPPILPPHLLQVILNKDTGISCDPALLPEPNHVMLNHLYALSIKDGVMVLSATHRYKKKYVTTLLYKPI
human AMP-activated protein kinase (AMPK/A1/B1/G1), sequence (P54619 whole entry partner): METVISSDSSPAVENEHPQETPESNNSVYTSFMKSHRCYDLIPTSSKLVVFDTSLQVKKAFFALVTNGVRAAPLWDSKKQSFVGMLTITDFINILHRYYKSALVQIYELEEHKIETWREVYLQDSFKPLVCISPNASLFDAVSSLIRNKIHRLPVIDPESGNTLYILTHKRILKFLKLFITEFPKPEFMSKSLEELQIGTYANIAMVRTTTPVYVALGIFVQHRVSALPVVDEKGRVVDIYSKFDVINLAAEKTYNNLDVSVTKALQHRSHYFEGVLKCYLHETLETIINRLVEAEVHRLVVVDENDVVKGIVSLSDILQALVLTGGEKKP

[6] = target: human VEGF type-II receptor (KDR/Flk-1/VEGFR2) (Homo sapiens, UniProt P35968); assay: In vitro kinase assay KDR; format: biochemical
human VEGF type-II receptor (KDR/Flk-1/VEGFR2), sequence (P35968 20-1356): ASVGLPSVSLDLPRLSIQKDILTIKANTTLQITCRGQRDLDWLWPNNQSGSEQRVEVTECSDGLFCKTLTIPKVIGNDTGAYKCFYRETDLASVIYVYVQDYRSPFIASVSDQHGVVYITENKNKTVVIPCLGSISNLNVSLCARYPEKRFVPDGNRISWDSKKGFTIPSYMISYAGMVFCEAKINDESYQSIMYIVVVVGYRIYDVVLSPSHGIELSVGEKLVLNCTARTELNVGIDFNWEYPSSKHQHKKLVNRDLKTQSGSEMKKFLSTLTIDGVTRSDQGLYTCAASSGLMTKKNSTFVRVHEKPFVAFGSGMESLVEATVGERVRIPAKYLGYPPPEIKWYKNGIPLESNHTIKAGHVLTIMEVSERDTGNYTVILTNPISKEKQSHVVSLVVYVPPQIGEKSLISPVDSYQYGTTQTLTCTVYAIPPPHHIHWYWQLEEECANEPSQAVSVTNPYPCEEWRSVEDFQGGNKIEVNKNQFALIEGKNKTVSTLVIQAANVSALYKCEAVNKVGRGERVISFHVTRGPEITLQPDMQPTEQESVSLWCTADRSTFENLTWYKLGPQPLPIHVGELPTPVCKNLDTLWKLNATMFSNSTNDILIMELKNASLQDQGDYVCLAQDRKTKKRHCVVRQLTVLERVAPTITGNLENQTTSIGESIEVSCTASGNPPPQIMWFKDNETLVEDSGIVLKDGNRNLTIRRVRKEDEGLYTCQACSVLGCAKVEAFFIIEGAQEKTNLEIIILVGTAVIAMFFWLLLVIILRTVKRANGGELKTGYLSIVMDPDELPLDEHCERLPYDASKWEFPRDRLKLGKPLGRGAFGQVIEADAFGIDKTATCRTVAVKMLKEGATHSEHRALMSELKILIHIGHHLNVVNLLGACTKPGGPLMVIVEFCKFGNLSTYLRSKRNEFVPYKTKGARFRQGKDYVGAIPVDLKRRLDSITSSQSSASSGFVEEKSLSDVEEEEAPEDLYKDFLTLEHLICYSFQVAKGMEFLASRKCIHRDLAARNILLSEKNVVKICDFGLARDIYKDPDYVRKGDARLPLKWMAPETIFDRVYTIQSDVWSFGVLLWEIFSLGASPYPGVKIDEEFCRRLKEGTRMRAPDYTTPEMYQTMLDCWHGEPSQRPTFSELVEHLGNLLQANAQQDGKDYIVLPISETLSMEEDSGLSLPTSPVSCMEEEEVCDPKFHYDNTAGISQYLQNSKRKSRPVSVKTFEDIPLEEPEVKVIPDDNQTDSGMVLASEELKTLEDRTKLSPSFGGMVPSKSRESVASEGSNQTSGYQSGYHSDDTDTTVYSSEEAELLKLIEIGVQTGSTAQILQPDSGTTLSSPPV

[7] = target: human platelet-derived growth factor receptor-β (PDGFRβ) (Homo sapiens, UniProt P09619); assay: In vitro kinase assay PDGFRβ; format: biochemical; details: purified human enzyme, 10 μM ATP
human platelet-derived growth factor receptor-β (PDGFRβ), sequence (P09619 33-1106): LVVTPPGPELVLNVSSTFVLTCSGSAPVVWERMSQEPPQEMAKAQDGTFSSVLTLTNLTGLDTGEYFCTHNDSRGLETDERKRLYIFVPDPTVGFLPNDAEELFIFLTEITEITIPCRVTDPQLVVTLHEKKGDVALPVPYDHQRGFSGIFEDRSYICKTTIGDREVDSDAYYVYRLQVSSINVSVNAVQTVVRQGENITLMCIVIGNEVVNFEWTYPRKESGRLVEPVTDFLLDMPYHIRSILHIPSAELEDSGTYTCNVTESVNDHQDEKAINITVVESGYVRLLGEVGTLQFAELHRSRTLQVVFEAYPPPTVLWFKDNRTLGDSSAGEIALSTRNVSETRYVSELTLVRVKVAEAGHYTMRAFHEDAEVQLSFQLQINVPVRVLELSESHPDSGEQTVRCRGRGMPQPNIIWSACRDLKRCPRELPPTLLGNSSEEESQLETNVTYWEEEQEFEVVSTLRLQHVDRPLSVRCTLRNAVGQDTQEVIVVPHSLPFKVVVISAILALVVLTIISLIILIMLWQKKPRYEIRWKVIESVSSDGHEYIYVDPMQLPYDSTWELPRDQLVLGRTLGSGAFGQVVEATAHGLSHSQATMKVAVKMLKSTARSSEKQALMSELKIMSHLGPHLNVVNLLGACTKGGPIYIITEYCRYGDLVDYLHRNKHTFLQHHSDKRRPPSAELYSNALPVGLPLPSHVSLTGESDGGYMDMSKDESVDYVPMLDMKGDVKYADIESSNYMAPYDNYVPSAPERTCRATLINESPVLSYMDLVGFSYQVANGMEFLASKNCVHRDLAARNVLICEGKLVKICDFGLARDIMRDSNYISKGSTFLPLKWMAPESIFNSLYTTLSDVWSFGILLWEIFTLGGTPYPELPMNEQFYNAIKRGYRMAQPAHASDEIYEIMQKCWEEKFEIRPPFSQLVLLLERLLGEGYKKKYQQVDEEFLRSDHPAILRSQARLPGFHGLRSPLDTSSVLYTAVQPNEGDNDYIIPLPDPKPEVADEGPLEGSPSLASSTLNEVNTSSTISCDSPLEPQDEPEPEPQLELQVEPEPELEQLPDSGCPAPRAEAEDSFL

[8] = tested on: BMP-responsive C2C12BRA cells (Id1 promoter-firefly luciferase reporter), BMP4; assay: BMP-responsive luciferase reporter assay; format: cell-based; details: read-out: IC50 in BMP-responsive luciferase reporter assay
caALK3 = caALK3 (Homo sapiens, UniProt P36894, Q233D); assay: BMP reporter subtype analysis, caALK3; format: cell-based
caALK3, sequence (P36894 24-532 Q233D): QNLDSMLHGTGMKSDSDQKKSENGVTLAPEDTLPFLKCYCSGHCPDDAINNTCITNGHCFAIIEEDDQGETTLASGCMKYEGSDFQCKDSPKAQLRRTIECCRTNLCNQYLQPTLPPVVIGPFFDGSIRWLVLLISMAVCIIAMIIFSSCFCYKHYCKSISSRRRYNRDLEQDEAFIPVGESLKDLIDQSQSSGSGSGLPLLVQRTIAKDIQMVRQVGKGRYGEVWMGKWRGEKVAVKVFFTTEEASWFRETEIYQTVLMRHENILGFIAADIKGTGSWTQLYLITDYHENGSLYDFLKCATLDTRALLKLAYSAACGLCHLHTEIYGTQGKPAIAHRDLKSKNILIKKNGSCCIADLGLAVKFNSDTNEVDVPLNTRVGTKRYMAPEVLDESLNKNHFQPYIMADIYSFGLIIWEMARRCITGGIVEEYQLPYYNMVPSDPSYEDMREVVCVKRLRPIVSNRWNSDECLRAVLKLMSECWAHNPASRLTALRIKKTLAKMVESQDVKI

caALK6 = assay: BMP reporter subtype analysis, caALK6; format: cell-based; details: C2C12BRA cells transfected with constitutively active ALK6
[9] = tested on: BMP4-induced Smad 1/5/8 phosphorylation; assay: Western blot, BMP4-induced Smad1/5/8 phosphorylation in HEK293 cells; format: cell-based; details: BMP4 50 ng/ml
[10] = tested on: BMP4-induced p38 MAPK phosphorylation; assay: Western blot, BMP4-induced p38 MAPK phosphorylation in HEK293 cells; format: cell-based
How it was run: (§1)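 Confluent HEK293 cells were serum-starved, then pretreated with the test compound or DMSO for 30 min. They were then stimulated for 30 min with Activin-A at 40 ng/ml (p-Smad2) or BMP4 at 50 ng/ml (p-p38 MAPK). Cells were lysed with protease and phosphatase inhibitors, and lysates were run on SDS-PAGE and transferred to PVDF. Phospho-proteins were detected by infrared-dye secondary antibodies.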

[11] = tested on: Activin A-induced Smad2 phosphorylation; assay: Western blot, Activin A-induced Smad2 phosphorylation in HEK293 cells; format: cell-based; details: Activin-A 40 ng/ml
How it was run: as §1

[12] = tested on: human umbilical vein endothelial cells (HUVEC); assay: Endothelial tubule formation; format: cell-based; details: 15hr incubation
How it was run: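 HUVECs were maintained in EGM-2 on 0.2% gelatin-coated dishes. 1.5 ×10^4 cells were plated on wells pre-coated with extracellular matrix gel and treated with the test compound or DMSO. After 15 hr incubation, tubular network formation was examined by inverted light microscopy.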

[13] = tested on: VEGF-induced phosphorylation of AKT; assay: Western blot, VEGF-stimulated Akt phosphorylation in BAEC; format: cell-based, bovine
How it was run: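 Bovine aortic endothelial cells were grown in DMEM with 10% FBS on 0.2% gelatin-coated dishes. Confluent cells were serum-starved for 18–24 hrs, treated with the test compound or DMSO for 30 min, then stimulated for 8 min with 50 ng/ml VEGF165. Lysates, prepared with protease and phosphatase inhibitors, were immunoblotted for p-AKT and total AKT with infrared-dye detection.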

`c1cc(-c2cnn3cc(-c4ccc(OCCN5CCCCC5)cc4)cnc23)ccn1` [DM, dorsomorphin, reference compound] was tested, and the “Dorsalization at 2 μM” value ([1]; 2 μM, administered at 3-hpf) was “dorsalized zebrafish embryos”, the “Effect on ISV formation at 10 μM” value ([2]; administered at 12-hpf) was “blocked intersomitic vessel (ISV) formation” and the “Effect on ISV formation at 10 μM” value ([2]; administered at 12-hpf, listed as dorsomorphin) was “completely inhibited ISV formation”. The “Effect on VEGF-stimulated Flk1 phosphorylation” value ([3]; 50ng/ml VEGF165) was “suppressed VEGF-dependent Flk1 phosphorylation in a dose-dependent manner”, the “Effect on VEGF-stimulated Flk1 phosphorylation” value ([3]; 50ng/ml VEGF165, listed as dorsomorphin) was “inhibited the VEGF-stimulated Flk1 phosphorylation in a dose-dependent manner” and the “Early lethality at 20 μM” value (zebrafish embryos) was “substantial early lethality”.
With `CC(C)Oc1ccc(-c2cnc3c(-c4ccnc5ccccc45)cnn3c2)cc1` [DMH1, 4-(6-(4-isopropoxyphenyl)pyrazolo[1,5-a]pyrimidin-3-yl)quinoline] the “Dorsalization at 0.2 μM” value ([1]; 0.2 μM, treated from 3-hpf) was “caused severe dorsalization”, the “Effect on ISV formation at 100 μM” value ([2]; 100 μM, treated from 12-hpf) was “no effect on ISV formation” and the “Effect on ISV formation (words, no concentration given)” value ([2]; administered at 12-hpf) was “did not have any detectible effect on ISV formation”. For the same compound, the “IC50 ALK5 (TGFβR-I)” value [4] was “without any detectable inhibition”, the “IC50 AMPK” value [5] was “without any detectable inhibition” and the IC50 [6] was over 30000 nM. The “IC50 KDR (VEGFR2)” value ([6]; purified human enzyme, 10 μM ATP) was “without any detectable inhibition”, the “IC50 PDGFRβ” value [7] was “without any detectable inhibition” and the IC50 [8] was about 100 nM. The IC50 (caALK3) was under 500 nM, the “Effect on signaling by caALK6” value (caALK6) was “negligible effect on signaling by caALK6” and the “Effect on VEGF-stimulated Flk1 phosphorylation” value ([3]; 50ng/ml VEGF165) was “no effect on VEGF-induced Flk1 phosphorylation”. The “Effect on BMP-induced Smad1/5/8 activation” value [9] was “selectively inhibited the BMP-induced Smad1/5/8 activation; also recorded: blocked BMP4-induced Smad 1/5/8 phosphorylation”, the “Effect on BMP4-induced p38 MAPK phosphorylation” value [10] was “no effect” and the “Effect on Activin A-induced Smad2 phosphorylation” value [11] was “no effect”.
With `c1ccc2c(-c3cnn4cc(-c5ccc(OCCN6CCOCC6)cc5)cnc34)ccnc2c1` [DMH2, 4-(2-(4-(3-(quinolin-4-yl)pyrazolo[1,5-a]pyrimidin-6-yl)phenoxy)ethyl)morpholine] the “Dorsalization (EC100, μM)” value [1] was about 0.1 µM, the “Effect on ISV formation (words, no concentration given)” value ([2]; administered at 12-hpf) was “did not have any detectible effect on ISV formation” and the IC50 [8] was about 20 nM. For the same compound, the “Nonspecific developmental effects” value (zebrafish embryos; at higher concentrations) was “caused nonspecific developmental effects at higher concentrations”.
For `CN(C)CCCOc1ccc(-c2cnc3c(-c4ccnc5ccccc45)cnn3c2)cc1` [DMH3, N,N-dimethyl-3-(4-(3-(quinolin-4-yl)pyrazolo[1,5-a]pyrimidin-6-yl)phenoxy)propan-1-amine], the “Dorsalization (EC100, μM)” value [1] was about 1 µM, the “Effect on ISV formation (words, no concentration given)” value ([2]; administered at 12-hpf) was “did not have any detectible effect on ISV formation” and the IC50 [8] was about 7 nM.
In the case of `c1ccc(-c2cnn3cc(-c4ccc(OCCN5CCOCC5)cc4)cnc23)cc1` [DMH4, 4-(2-(4-(3-phenylpyrazolo[1,5-a]pyrimidin-6-yl)phenoxy)ethyl)morpholine], the “Effect on dorsoventral axis at 50 μM” value ([1]; 50 μM, treated from 3-hpf) is reported as “no effect on dorsoventral axis”, the “Effect on DV axis (words, no concentration given)” value ([1]; administered at 3-hpf) is reported as “no discernable effect on DV axis” and the “Dorsalization (EC100, μM)” value [1] is reported as “No (>50) μM”. The “Effect on ISV and SIV formation at 1 μM” value ([2]; 1 μM) was “disrupted both ISV and SIV formation”, the “Effect on ISV formation (words, no concentration given)” value ([2]; administered at 12-hpf) was “caused significant defects in the ISV and the subintestinal vessel (SIV)” and the “Effect on tubular network formation at 1 μM” value [12] was “effectively blocked angiogenesis; also recorded: blocked VEGF-induced tubular network formation”. The “Effect on VEGF-stimulated Flk1 phosphorylation” value ([3]; 50ng/ml VEGF165) was “effectively blocked VEGF-stimulated phosphorylation; also recorded: blocked VEGF-induced phosphorylation” and the “Effect on VEGF-stimulated Akt phosphorylation” value [13] was “effectively blocked VEGF-stimulated phosphorylation; also recorded: blocked VEGF-induced phosphorylation”.
`c1ccc2c(-c3cnn4cc(-c5ccc(N6CCNCC6)cc5)cnc34)ccnc2c1` [LDN-193189, reference compound] was tested, and the “Dorsalization (EC100, μM)” value [1] was 3 µM, the “Effect on ISV formation at 20 μM” value ([2]; 20 μM, administered at 12-hpf) was “significantly inhibited ISV formation” and the “Early lethality at 20 μM” value (zebrafish embryos) was “substantial early lethality”.
